Residue numbers refer to the chain shown, from its start. Where “and” joins values, the source holds several entries; their conditions need not be identical. Equal values may be shown once.

By EC50 is commonly meant the concentration that produces a half-maximal response. Broadly, the Emax is the size of the effect at its maximum, as opposed to the concentration needed.

Assay type in all cases: cell-based
One assay addresses T1, rM1 receptor (Rattus norvegicus, UniProt P08482).
T1 sequence (P08482 1-460): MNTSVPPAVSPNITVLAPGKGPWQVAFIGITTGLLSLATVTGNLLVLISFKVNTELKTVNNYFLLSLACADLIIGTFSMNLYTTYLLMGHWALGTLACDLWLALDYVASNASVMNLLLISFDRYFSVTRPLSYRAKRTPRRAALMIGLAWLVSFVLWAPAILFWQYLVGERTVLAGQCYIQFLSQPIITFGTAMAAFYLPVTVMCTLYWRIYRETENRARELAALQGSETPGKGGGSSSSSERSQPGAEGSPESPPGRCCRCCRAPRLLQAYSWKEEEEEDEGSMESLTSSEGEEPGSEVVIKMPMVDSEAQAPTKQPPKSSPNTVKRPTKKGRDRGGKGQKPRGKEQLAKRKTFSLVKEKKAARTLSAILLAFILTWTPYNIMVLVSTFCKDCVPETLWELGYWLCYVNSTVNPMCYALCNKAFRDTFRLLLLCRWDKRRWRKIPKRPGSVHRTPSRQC
Kind of assay: Calcium mobilization assay, CHO-K1 cells stably expressing rM1. In general terms: Calcium flux is commonly read through the fluorescence of an indicator in the cells.

The next assay concerns the target T2, rM1 Y381A (Rattus norvegicus, UniProt P08482, Y381A).
T2 sequence (P08482 1-460 Y381A): T1 sequence (P08482 1-460) with Y381A
As to the kind of experiment: Calcium mobilization in rM1 Y381A.

A further assay has as its target T3, rM1 K392D (Rattus norvegicus, UniProt P08482, K392D).
T3 sequence (P08482 1-460 K392D): T1 sequence (P08482 1-460) with K392D
As to the kind of experiment: Calcium mobilization, rM1 K392D mutant CHO-K1 cells. The note with it: compared with wt rM1. Summed up:
(§1)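 CHO-K1 cells were transiently transfected overnight at 37 °C with 10 μg of mutant rat M1 cDNA in pcDNA3.1+ using Fugene 6, then plated for the calcium assay. They were loaded with 2 μM Fluo-4 AM for 1 h at 37 °C in HEPES/probenecid-buffered HBSS, pH 7.4. Test compound dose–response series were added at 19 s. Calcium mobilization was measured as fluorescence increase over basal.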

In another assay the target is T4, rM1 E401H (Rattus norvegicus, UniProt P08482, E401H).
T4 sequence (P08482 1-460 E401H): T1 sequence (P08482 1-460) with E401H
As to the kind of experiment: Calcium mobilization, rM1 E401H mutant CHO-K1 cells. An outline of the steps: as §1

The next assay addresses T5, hM2 (Homo sapiens, UniProt P08172).
T5 sequence (P08172 1-466): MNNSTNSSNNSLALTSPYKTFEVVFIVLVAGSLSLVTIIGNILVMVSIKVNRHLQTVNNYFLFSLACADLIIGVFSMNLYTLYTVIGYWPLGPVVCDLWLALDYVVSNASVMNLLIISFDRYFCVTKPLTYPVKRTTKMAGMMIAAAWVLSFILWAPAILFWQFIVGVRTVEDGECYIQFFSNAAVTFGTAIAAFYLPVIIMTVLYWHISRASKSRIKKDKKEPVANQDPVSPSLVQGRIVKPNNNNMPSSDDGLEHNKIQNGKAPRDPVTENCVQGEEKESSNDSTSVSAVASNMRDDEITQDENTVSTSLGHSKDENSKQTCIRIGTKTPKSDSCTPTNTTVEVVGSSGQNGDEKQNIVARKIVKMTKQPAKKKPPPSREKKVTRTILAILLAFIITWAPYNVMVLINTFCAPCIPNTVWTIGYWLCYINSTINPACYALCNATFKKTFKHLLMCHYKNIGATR
As to the kind of experiment: Calcium mobilization assay, agonist mode, M2. The following applies: up to 30 μM. An outline of the steps:
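CHO-K1 cells stably expressing hM2/Gqi5 or rM4/Gqi5 (6 × 10^4 cells/well), or hM3 or hM5 (5 × 10^4 cells/well), were cultured overnight at 37 °C in 5% CO2. Cells were loaded with 2 μM Fluo-4 AM for 1 h at 37 °C in HBSS with 20 mM HEPES and 2.5 mM probenecid, pH 7.4. Eight-point test compound concentration series were added at 19 s of a 130 s read. Calcium flux was read as fluorescence fold over basal.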

Consider `CCOC(=O)N1CCC(NCCNC(=O)c2ccccc2)CC1` [VU0184670, ethyl 4-(2-benzamidoethylamino)piperidine-1-carboxylate], for which the EC50 at rM1 receptor came to 152 nM; at rM1 Y381A, 304 ± 156 nM; at rM1 E401H it was 1210 nM. Also, on rM1 receptor (rM1 CHO-K1, calcium mobilization), the “ACh Max efficacy” value was 85 % ACh Max and 85.01 % ACh Max. At rM1 receptor (rM1 cells, fixed increasing concentrations of atropine), the “Schild analysis: shift of dose-response curve with increasing atropine” value was “rightward shift with diminished efficacy”. Moreover, on rM1 Y381A (M1Y381A CHO cells vs WT M1 CHO cells), the “potency at M1 Y381A compared with WT M1” value is reported as “potencies similar to those observed in WT M1 CHO cells”. Also, at rM1 Y381A (rM1 Y381A cells), the “rM1 Y381A AChmax (maximal efficacy)” value was 63.25 % max. Also, the “functional activity at K392D mutant” value at rM1 K392D is on record as “comparable results to wt rM1”. In addition, the Emax on rM1 E401H (CHO-K1, read-out: E401H mutant Emax) is 29.4%. Further, on hM2, the “agonist activity at M2” value is given as “no activity”.

Values taken from PMC3180826 (ACS chemical neuroscience, 2010).
